# Measurements taken from ChEMBL document CHEMBL1687848, “In vitro effect of qnrA1, qnrB1, and qnrS1 genes on fluoroquinolone activity against isogenic Escherichia coli isolates with mutations in gyrA and parC” (2011).
# Legend:
# Assay type in all cases: functional
# [1] = system: Escherichia coli; assay: Antibacterial activity against Escherichia coli ATCC 25922 expressing qnrA gene and pBK-QnrA1 assessed as resistant colonies recovered one step below mutant prevention concentration
# In short: (§1)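 Resistant colonies recovered from Mueller-Hinton plates one concentration step below the MPC for each fluoroquinolone were retested for MIC. Mutants taken from plated concentrations closest to the MPC had the QRDRs of gyrA and parC analysed.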
# [2] = system: Escherichia coli; assay: Antibacterial activity against qnrB gene expressing Escherichia coli ATCC 25922 harboring GyrA S83L mutant and pBK-QnrB1 by broth microdilution method
# [3] = system: Escherichia coli; assay: Antibacterial activity against Escherichia coli ATCC 25922 assessed as earliest time required to resistant colonies visible one step below mutant prevention concentration
# [4] = system: Escherichia coli; assay: Antibacterial activity against Escherichia coli ATCC 25922 harboring GyrA S83L mutant by broth microdilution method
# [5] = system: Escherichia coli; assay: Antibacterial activity against qnrS gene expressing Escherichia coli ATCC 25922 harboring GyrA S83L mutant and pBK-QnrS1 assessed as earliest time required to resistant colonies visible one step below mutant prevention concentration
# [6] = system: Escherichia coli; assay: Antibacterial activity against Escherichia coli ATCC 25922 expressing qnrA gene and pBK-QnrA1 assessed as earliest time required to resistant colonies visible one step below mutant prevention concentration
# [7] = system: Escherichia coli; assay: Antibacterial activity against Escherichia coli ATCC 25922 harboring GyrA S83L mutant assessed as mutant prevention concentration
# [8] = system: Escherichia coli; assay: Antibacterial activity against qnrA gene expressing Escherichia coli ATCC 25922 harboring ParC S80R mutant and pBK-QnrA1 by broth microdilution method
# [9] = system: Escherichia coli; assay: Antibacterial activity against Escherichia coli ATCC 25922 expressing qnrA gene and pBK-QnrA1 assessed as mutant prevention concentration
# [10] = system: Escherichia coli; assay: Antibacterial activity against Escherichia coli ATCC 25922 expressing qnrA gene and pBK-QnrA1 by broth microdilution method
# [11] = system: Escherichia coli; assay: Antibacterial activity against qnrA gene expressing Escherichia coli ATCC 25922 harboring ParC S80R mutant, ParC S80R mutant and pBK-QnrA1 by broth microdilution method
# [12] = system: Escherichia coli; assay: Antibacterial activity against qnrS gene expressing Escherichia coli ATCC 25922 harboring GyrA S83L mutant and pBK-QnrS1 assessed as mutant prevention concentration
# [13] = system: Escherichia coli; assay: Antibacterial activity against Escherichia coli ATCC 25922 expressing qnrB gene and pBK-QnrB1 by broth microdilution method
# [14] = system: Escherichia coli; assay: Antibacterial activity against Escherichia coli ATCC 25922 assessed as mutant prevention concentration
# [15] = system: Escherichia coli; assay: Antibacterial activity against Escherichia coli ATCC 25922 harboring GyrA S83L mutant and ParC S80R mutant by broth microdilution method
# [16] = system: Escherichia coli; assay: Antibacterial activity against qnrB gene expressing Escherichia coli ATCC 25922 harboring GyrA S83L mutant and pBK-QnrB1 assessed as resistant colonies recovered one step below mutant prevention concentration; in short: as §1
# [17] = system: Escherichia coli; assay: Antibacterial activity against Escherichia coli ATCC 25922 expressing qnrS gene and pBK-QnrS1 assessed as resistant colonies recovered one step below mutant prevention concentration; in short: as §1
# [18] = system: Escherichia coli; assay: Antibacterial activity against Escherichia coli ATCC 25922 harboring ParC S80R mutant by broth microdilution method
# [19] = system: Escherichia coli; assay: Antibacterial activity against qnrA gene expressing Escherichia coli ATCC 25922 harboring GyrA S83L mutant and pBK-QnrA1 assessed as earliest time required to resistant colonies visible one step below mutant prevention concentration
# [20] = system: Escherichia coli; assay: Antibacterial activity against qnrB gene expressing Escherichia coli ATCC 25922 harboring GyrA S83L mutant and pBK-QnrB1 assessed as mutant prevention concentration
# [21] = system: Escherichia coli; assay: Antibacterial activity against Escherichia coli ATCC 25922 expressing qnrS gene and pBK-QnrS1 assessed as earliest time required to resistant colonies visible one step below mutant prevention concentration
# [22] = system: Escherichia coli; assay: Antibacterial activity against qnrS gene expressing Escherichia coli ATCC 25922 harboring ParC S80R mutant and pBK-QnrS1 by broth microdilution method
# [23] = system: Escherichia coli; assay: Antibacterial activity against Escherichia coli ATCC 25922 harboring GyrA S83L mutant assessed as earliest time required to resistant colonies visible one step below mutant prevention concentration
# [24] = system: Escherichia coli; assay: Antibacterial activity against qnrA gene expressing Escherichia coli ATCC 25922 harboring GyrA S83L mutant and pBK-QnrA1 assessed as mutant prevention concentration
# [25] = system: Escherichia coli; assay: Antibacterial activity against qnrB gene expressing Escherichia coli ATCC 25922 harboring ParC S80R mutant and pBK-QnrB1 by broth microdilution method
# [26] = system: Escherichia coli; assay: Antibacterial activity against Escherichia coli ATCC 25922 expressing qnrB gene and pBK-QnrB1 assessed as mutant prevention concentration
# [27] = system: Escherichia coli; assay: Antibacterial activity against qnrS gene expressing Escherichia coli ATCC 25922 harboring ParC S80R mutant, ParC S80R mutant and pBK-QnrS1 by broth microdilution method
# [28] = system: Escherichia coli; assay: Antibacterial activity against Escherichia coli ATCC 25922 by broth microdilution method
# [29] = system: Escherichia coli; assay: Antibacterial activity against Escherichia coli ATCC 25922 expressing qnrS gene and pBK-QnrS1 by broth microdilution method
# [30] = system: Escherichia coli; assay: Antibacterial activity against Escherichia coli ATCC 25922 expressing qnrS gene and pBK-QnrS1 assessed as mutant prevention concentration
# [31] = system: Escherichia coli; assay: Antibacterial activity against Escherichia coli ATCC 25922 harboring GyrA S83L mutant assessed as resistant colonies recovered one step below mutant prevention concentration; in short: as §1
# [32] = system: Escherichia coli; assay: Antibacterial activity against qnrA gene expressing Escherichia coli ATCC 25922 harboring GyrA S83L mutant and pBK-QnrA1 by broth microdilution method
# [33] = system: Escherichia coli; assay: Antibacterial activity against qnrS gene expressing Escherichia coli ATCC 25922 harboring GyrA S83L mutant and pBK-QnrS1 by broth microdilution method
# [34] = system: Escherichia coli; assay: Antibacterial activity against qnrB gene expressing Escherichia coli ATCC 25922 harboring ParC S80R mutant, ParC S80R mutant and pBK-QnrB1 by broth microdilution method
# [35] = system: Escherichia coli; assay: Antibacterial activity against Escherichia coli ATCC 25922 expressing qnrB gene and pBK-QnrB1 assessed as resistant colonies recovered one step below mutant prevention concentration; in short: as §1
# [36] = system: Escherichia coli; assay: Antibacterial activity against qnrB gene expressing Escherichia coli ATCC 25922 harboring GyrA S83L mutant and pBK-QnrB1 assessed as earliest time required to resistant colonies visible one step below mutant prevention concentration
# [37] = system: Escherichia coli; assay: Antibacterial activity against Escherichia coli ATCC 25922 expressing qnrB gene and pBK-QnrB1 assessed as earliest time required to resistant colonies visible one step below mutant prevention concentration
# [38] = system: Escherichia coli; assay: Antibacterial activity against qnrS gene expressing Escherichia coli ATCC 25922 harboring GyrA S83L mutant and pBK-QnrS1 assessed as resistant colonies recovered one step below mutant prevention concentration; in short: as §1
smiles,measurement,setting,value
COc1c(N2C[C@@H]3CCCN[C@@H]3C2)c(F)cc2c(=O)c(C(=O)O)cn(C3CC3)c12 [MOXIFLOXACIN],MIC,[1],0.5 µg/mL
same,MBC,[2],0.5 µg/mL
same,MIC,[2],0.5 µg/mL
same,Time,[3],48 h
same,MBC,[4],0.125 µg/mL
same,Time,[5],24 h
same,Time,[6],24 h
same,Activity,[7],4 µg/mL
same,MBC,[8],0.5 µg/mL
same,MIC,[8],0.5 µg/mL
same,Activity,[9],8 µg/mL
same,MBC,[10],0.5 µg/mL
same,MIC,[10],0.25 µg/mL
same,MBC,[11],4 µg/mL
same,Activity,[12],32 µg/mL
same,MBC,[13],1 µg/mL
same,MIC,[13],0.25 µg/mL
same,Activity,[14],2 µg/mL
same,MBC,[15],0.25 µg/mL
same,MIC,[15],0.25 µg/mL
same,MIC,[16],1 µg/mL
same,MIC,[17],0.5 µg/mL
same,MBC,[18],0.008 µg/mL
same,MIC,[18],0.008 µg/mL
same,Time,[19],24 h
same,Activity,[20],32 µg/mL
same,Time,[21],24 h
same,MBC,[22],0.5 µg/mL
same,MIC,[22],0.25 µg/mL
same,Time,[23],24 h
same,Activity,[24],16 µg/mL
same,MBC,[25],0.5 µg/mL
same,MIC,[25],0.5 µg/mL
same,Activity,[26],4 µg/mL
same,MBC,[27],4 µg/mL
same,MBC,[28],0.015 µg/mL
same,MIC,[28],0.008 µg/mL
same,MBC,[29],0.25 µg/mL
same,MIC,[29],0.25 µg/mL
same,Activity,[30],4 µg/mL
same,MIC,[31],1 µg/mL
same,MBC,[32],0.5 µg/mL
same,MIC,[32],0.5 µg/mL
same,MBC,[33],2 µg/mL
same,MIC,[33],1 µg/mL
same,MBC,[34],2 µg/mL
same,MIC,[34],1 µg/mL
same,MIC,[35],0.5 µg/mL
same,Time,[36],24 h
same,Time,[37],24 h
same,MIC,[38],1 µg/mL
O=C(O)c1cn(C2CC2)c2cc(N3CCNCC3)c(F)cc2c1=O [CIPROFLOXACIN],MBC,[2],0.5 µg/mL
same,Time,[3],48 h
same,MBC,[4],0.125 µg/mL
same,Time,[5],24 h
same,Time,[6],48 h
same,Activity,[7],4 µg/mL
same,MBC,[8],0.25 µg/mL
same,Activity,[9],8 µg/mL
same,MBC,[10],0.125 µg/mL
same,MBC,[11],4 µg/mL
same,Activity,[12],8 µg/mL
same,MBC,[13],0.125 µg/mL
same,Activity,[14],1 µg/mL
same,MBC,[15],2 µg/mL
same,MBC,[18],0.004 µg/mL
same,Time,[19],24 h
same,Activity,[20],8 µg/mL
same,Time,[21],24 h
same,MBC,[22],0.25 µg/mL
same,Time,[23],24 h
same,Activity,[24],16 µg/mL
same,MBC,[25],0.25 µg/mL
same,Activity,[26],2 µg/mL
same,MBC,[27],4 µg/mL
same,MBC,[28],0.015 µg/mL
same,MBC,[29],0.25 µg/mL
same,Activity,[30],4 µg/mL
same,MBC,[32],0.5 µg/mL
same,MBC,[33],1 µg/mL
same,MBC,[34],2 µg/mL
same,Time,[36],24 h
same,Time,[37],72 h
